Only some compounds are listed: those with a hit (about 5.4% of all), similar ones and a draw of the others.
Mdm2-MdmX inh – inhibitors of human Mdm2-MdmX association, primary screen, cell-based, luminescence, split luciferase, SaOS-2, uHTS; Protein Mdm4 (Homo sapiens) + E3 ubiquitin-protein ligase Mdm2 (Homo sapiens), …; SaOS-2 split-luciferase Mdm2/MdmX complementation; inhibition, % at 8 µM; 3% of 330,000 active; AID 485346, 2010;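 active = inhibition of at least 50% at 8 µM in the primary screen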
Target sequence (O15151 whole entry, looked up): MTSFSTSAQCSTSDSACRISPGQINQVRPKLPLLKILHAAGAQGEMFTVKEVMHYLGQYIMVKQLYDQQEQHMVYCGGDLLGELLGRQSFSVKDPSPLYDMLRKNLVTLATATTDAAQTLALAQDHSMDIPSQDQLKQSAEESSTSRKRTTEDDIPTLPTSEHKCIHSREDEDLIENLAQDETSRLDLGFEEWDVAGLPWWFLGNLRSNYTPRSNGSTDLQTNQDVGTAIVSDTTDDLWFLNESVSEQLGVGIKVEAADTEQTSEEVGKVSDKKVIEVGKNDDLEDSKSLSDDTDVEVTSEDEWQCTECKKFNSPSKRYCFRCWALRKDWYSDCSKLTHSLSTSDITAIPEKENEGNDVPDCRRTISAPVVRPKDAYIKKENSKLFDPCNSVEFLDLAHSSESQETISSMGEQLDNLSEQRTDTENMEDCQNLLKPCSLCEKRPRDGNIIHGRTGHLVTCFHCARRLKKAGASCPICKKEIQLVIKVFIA
Target sequence (Q00987 whole entry, looked up): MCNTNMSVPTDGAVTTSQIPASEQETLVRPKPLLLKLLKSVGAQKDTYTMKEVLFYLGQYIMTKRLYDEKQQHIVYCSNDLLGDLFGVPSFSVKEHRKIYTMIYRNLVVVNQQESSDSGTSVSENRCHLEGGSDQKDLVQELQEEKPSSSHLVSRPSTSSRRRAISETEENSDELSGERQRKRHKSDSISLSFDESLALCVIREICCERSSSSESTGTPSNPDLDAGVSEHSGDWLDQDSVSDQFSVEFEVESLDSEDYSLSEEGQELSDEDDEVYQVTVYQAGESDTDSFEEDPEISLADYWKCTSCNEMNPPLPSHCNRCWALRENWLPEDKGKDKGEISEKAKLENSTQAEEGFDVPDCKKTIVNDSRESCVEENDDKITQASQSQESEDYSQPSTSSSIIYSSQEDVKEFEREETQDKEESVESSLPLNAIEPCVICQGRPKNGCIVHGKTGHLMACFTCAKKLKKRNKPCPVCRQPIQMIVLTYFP
aSyn UTR inh – MLPCN primary screen, SNCA 5' untranslated region | inhibition, % (tested at 7.5 µM) | 0.82% of 300,000 active | alpha-synuclein 5'UTR reporter, inhibitor activity | AID 1813, 2009; in the data active = inhibition above about 60%; inconclusive = no clear call, values can overlap the other calls;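 also: H4 neuroglioblastoma cells stably carrying SNCA 5'UTR luciferase fusion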
T cruzi repl – inhibitors of intracellular T. cruzi growth, primary screen, luminescence, NIH3T3 host cells | T. cruzi beta-gal in NIH3T3, 90 h | inhibition, % (no concentration beside the values) | 1.4% of 300,000 active | AID 1885, 2009;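 active = mean inhibition across valid replicates above about 55%, limit read from the data; inconclusive = mean below that limit but half or more replicates reach it; inactive = mean below it, under half of replicates reach it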;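 also: signal also drops with host cell toxicity which is not excluded here; higher percent means less beta-gal luminescence so fewer parasites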
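Assay system: NIH/3T3 host cells with β-galactosidase reporter T. cruzi; input: 5,000 host fibroblasts per well; compound: single 50 nL compound addition per well in DMSO; timing: ≥90 h infection period, 3 h prior cell attachment; measured by: GalScreen β-gal luminescence, detergent lysis, 60 min; evaluation: percent inhibition of parasite-derived β-gal signal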
CSC inhib – cancer stem cell viability inhibitors, primary screen, luminescence | cancer stem cell-like cells viability | inhibition, % at 7.5 µM | 1.1% of 300,000 active | AID 2717, 2010; in the data active = inhibition above about 75%; inconclusive = no clear call, values can overlap the other calls; tested in HMLE shEcad cells
SKKanGAS inh – S. pyogenes SKKanGAS growth inhibitors in kanamycin, primary screen, streptokinase expression inhibitor project, SKKanGAS strain, BacTiter-Glo luminescence; AID 1662, 2009; 6 h; inhibition, % at 7.5 µM; 1.3% of 300,000 active;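 active = mean replicate score, as percent of positive control median, at least 50; inconclusive = mean below 50 but one replicate at or above 50; inactive = mean and every replicate below 50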;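 also: strain carries kanamycin resistance gene driven by streptokinase promoter and grows in 40 µg/ml kanamycin; loss of luminescence reflects streptokinase promoter inhibition or plain growth inhibition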
Mdm2 MdmX conf – Mdm2-MdmX complex disruptors, retested hits, confirmation, luminescence, single concentration; shares compounds with Mdm2-MdmX inh; Mdm2-MdmX binding, luminescent assay; inhibition, % at 8 µM; 55% of 10,000 active; AID 489028, 2010; in the data active = inhibition above about 40%
Full FLuc ctr – full-length luciferase signal inhibition, confirmation, counter-screen for Mdm2/MdmX interaction inhibitor project, cell-based, single concentration, SaOS-2; SaOS-2 full-length luciferase counterscreen, luminescence; 77% of 6,200 active; shares compounds with Mdm2-MdmX inh; AID 504607, 2011; inhibition, % at 8 µM;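 active = mean inhibition at 8 µM reaching about 37%, which flags the compound as non-specific, limit read from the data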;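 also: p53-null SaOS-2 cells with luciferase driven by a doxycycline-inducible promoter; compound on cells about two nights before reading with doxycycline added after day one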
Of the large screens only hits and unclear results are named; the others gave an inactive call (follow-up assays come after a bar, where shown).

O=C(N/N=C/c1ccc(O)cc1)c1ccc(COc2cc(Cl)ccc2Cl)o1	Mdm2-MdmX inh 60.8 | Mdm2 MdmX conf inactive
Cc1ncc([N+](=O)[O-])n1S(=O)(=O)c1cc(Br)ccc1Br	none
O=C(N/N=C1/CC2CCC1C2)c1cc2ccccc2cc1O (stereo unspecified)	Mdm2-MdmX inh 51.9 | Mdm2 MdmX conf 40.8 | Full FLuc ctr 83.0
CCC(C)C(=O)Nc1nnc(SCC(=O)NC(C)(C)C)s1 (stereo unspecified)	none
Clc1ccc2nc(-c3ccc4c(c3)OCO4)cn2c1	none
CCCN1CCc2c(sc(NC(=O)c3ccc(S(=O)(=O)N(C)c4ccccc4)cc3)c2C(N)=O)C1	none
CN(Cc1ccccc1)C1=CC(=[N+]2CCCCC2)CC(C)(C)C1	Mdm2-MdmX inh 72.1, T cruzi repl 70.2 | Mdm2 MdmX conf 66.7 | Full FLuc ctr 39.3
CC(C)(C)OC(=O)NCc1ccc(NC(=O)c2nc[nH]c2C(=O)NCCCNC(=O)c2[nH]cnc2C(=O)Nc2ccc(CNC(=O)OC(C)(C)C)cc2)cc1	Mdm2-MdmX inh 86, CSC inhib 114 (no result: aSyn UTR inh, T cruzi repl, SKKanGAS inh) | Mdm2 MdmX conf inactive
Cc1ccc(-n2nnnc2-c2nc3ccccc3s2)cc1	none
CCOC(=O)Cc1csc(N/N=C/c2cccc([N+](=O)[O-])c2)n1	none
CCOC(=O)C1(CCOc2ccccc2)CCN(CC(O)CO)CC1 (stereo unspecified)	none
CN(C)c1nc(N/N=C\c2ccc(Cl)c([N+](=O)[O-])c2)nc(Nc2ccc(F)cc2)n1	Mdm2-MdmX inh 72 | Mdm2 MdmX conf inactive
COC(=O)CNC(=O)COC(=O)/C=C/c1ccc2ccccc2n1	none
Cc1nc2ccccc2n1/N=C/c1cccnc1	none
Cc1ccc(OCC(=O)N/N=C\c2c(C)[nH]n(-c3ccccc3)c2=O)c([N+](=O)[O-])c1	Mdm2-MdmX inh 52 | Mdm2 MdmX conf inactive
COc1ccc(/C=C/C(=O)Oc2cccc(/C=N/NC(=O)COc3c(C)cccc3C)c2)cc1	none
COc1cccc(/C=N/NC(=O)c2cc(-c3cccn3C)n[nH]2)c1O	Mdm2-MdmX inh 53.1, aSyn UTR inh 94.7, CSC inhib 87.2 | Mdm2 MdmX conf 63.5 | Full FLuc ctr inactive
CCc1nnc(NC(=O)c2ccc(S(=O)(=O)N(CC)Cc3ccccc3)cc2)o1	none (no result: CSC inhib)
CCc1ccc(CN(C)C(=O)c2ccc3c(c2)OCCO3)cc1	none
CCCCC(=NCCc1c(C)[nH]c2ccc(OC)cc12)C1=C(O)CC(c2ccccc2)CC1=O (stereo unspecified)	Mdm2-MdmX inh 60, aSyn UTR inh 119 | Mdm2 MdmX conf 54 | Full FLuc ctr 66
Cc1cc(C(F)(F)F)c(C#N)c(SCC(=O)Nc2nc3ccccc3s2)n1	Mdm2-MdmX inh 66 | Mdm2 MdmX conf 82 | Full FLuc ctr 142
O=C(Nc1nnc(-c2ccccc2)o1)Nc1ccccc1Cl	none (no result: Mdm2-MdmX inh)
O=C1c2c(O)ccc(O)c2C(=O)c2c(NCCNCCO)ccc(NCCNCCO)c21	Mdm2-MdmX inh 99.7, CSC inhib 97.0 (no result: aSyn UTR inh, T cruzi repl, SKKanGAS inh) | Mdm2 MdmX conf 98.0 | Full FLuc ctr inactive
COc1ccc(-c2cc(-c3ccc(F)cc3)nc(N3CCN(C)CC3)n2)cc1	Mdm2-MdmX inh 79 | Mdm2 MdmX conf inactive
COc1ccc(/C=N/NC(N)=S)cc1OC(=O)c1cccc2ccccc12	Mdm2-MdmX inh 61, T cruzi repl inconclusive | Mdm2 MdmX conf inactive
CCOc1ccc(-n2nnnc2-c2nc3ccccc3s2)cc1	Mdm2-MdmX inh 74 | Mdm2 MdmX conf 49 | Full FLuc ctr 89
O=[N+]([O-])c1ccc(Oc2cccc(F)c2)c2ccncc12	Mdm2-MdmX inh 58 | Mdm2 MdmX conf inactive
COc1ccc(OC)c(C(C[N+](=O)[O-])c2c(C)cc3ccccn23)c1 (stereo unspecified)	Mdm2-MdmX inh 68.1 | Mdm2 MdmX conf 49.5 | Full FLuc ctr inactive
COc1cccc(NC(=O)C(=O)N/N=C/c2cc(C)n(-c3ccc(Cl)c(Cl)c3)c2C)c1	Mdm2-MdmX inh 55 | Mdm2 MdmX conf inactive
O=C(O/N=C(\c1ccccc1)c1ccccn1)c1cccc2ccccc12	Mdm2-MdmX inh 87 | Mdm2 MdmX conf inactive
CC(Sc1nnc(Nc2ccccc2)s1)C(=O)Nc1nc(-c2ccccc2)cs1 (stereo unspecified)	Mdm2-MdmX inh 65 | Mdm2 MdmX conf 72 | Full FLuc ctr 101
CCOC(=O)c1cnc(Nc2nc3ccccc3o2)nc1CSc1nnc(C)s1	none
COc1ccc(S(=O)(=O)Nc2c(C)n(C)n(-c3ccccc3)c2=O)cc1C(=O)O	none (no result: CSC inhib)
O=C(Cn1nnc(-c2ccccc2NC(=O)c2ccco2)n1)Nc1ccccc1	Mdm2-MdmX inh 75.8 (no result: CSC inhib) | Mdm2 MdmX conf 41.1 | Full FLuc ctr 64.1
CCOC(=O)c1ccc(N2C(=O)C(C)=C(C)C2=O)cc1	Mdm2-MdmX inh 62 | Mdm2 MdmX conf inactive
Cc1cc(Sc2ccc([N+](=O)[O-])cn2)ccc1Br	none
COc1cc(Br)c(/C=C/c2ccc3cccc(O)c3n2)cc1OC	Mdm2-MdmX inh 73.6, T cruzi repl 57.0, SKKanGAS inh 85.1 | Mdm2 MdmX conf 51.6 | Full FLuc ctr 47.0
COC(=O)c1nnn(CC(=O)Nc2cccc(OC)c2)c1C(=O)OC	none
O=c1cc(-c2ccco2)oc2c1ccc1ccccc12	none
COc1cc(/C=C(\C#N)c2ccccn2)ccc1OCC(=O)Nc1ccc(Br)cc1	Mdm2-MdmX inh 100, CSC inhib inconclusive | Mdm2 MdmX conf 94 | Full FLuc ctr inactive
CCOC(=O)c1[nH]c2ccc(Cl)cc2c1NC(=O)/C=C/c1ccc2c(c1)OCO2	Mdm2-MdmX inh 56 | Mdm2 MdmX conf 45 | Full FLuc ctr 94
CN(CCOc1ccc(Cl)cc1)C(=O)C1CCN(C(=O)c2ccc(F)cc2)CC1	none
COc1ccc(Nc2nc(Nc3ccc(OC)cc3OC)nc(N3CCN(C)CC3)n2)c(OC)c1	Mdm2-MdmX inh 51 | Mdm2 MdmX conf inactive
COc1ccc(C(C(=O)NCC2CCCO2)N(Cc2cccs2)C(=O)c2snc(C(N)=O)c2N)cc1OC (stereo unspecified)	none
